Beta cell apopt: beta cell apoptosis inhibition; protection from apoptosis, % (concentration not given with the values); INS-1E cytokine-induced death, ATP luminescence, 48 h; percent of positive-control rescue, neutral wells zero; 0.8% of 300,000 active;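 active = Every replicate reaches about 75%, or at least half do and their mean reaches it too, limit read from the data; inconclusive = At least half of replicates reach the limit but their mean does not; inactive = Under half of replicates reach the limit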;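 also: 0% = cytokine-treated negative control wells and 100% = positive control rescue; higher means more ATP so stronger rescue from cytokine killing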
T cruzi inh: blocks replication of Trypanosoma cruzi | T. cruzi beta-gal in NIH3T3, luminescence, 90 h | inhibition, % (concentration not given with the values) | 1.4% of 300,000 active;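 active = mean inhibition across valid replicates above about 55%, limit read from the data; inconclusive = mean below that limit but half or more replicates reach it; inactive = mean below it, under half of replicates reach it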;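 also: signal also drops with host cell toxicity which is not excluded here; 0% = plate median of DMSO wells and 100% = zero luminescence signal; higher percent means less beta-gal luminescence so fewer parasites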
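Read-out: Parasite load inhibition, % | Test system: Mouse NIH/3T3 fibroblasts infected with β-gal-expressing T. cruzi Tulahuen C4 | Amount: 5,000 cells/well | Medium: DMEM, 2% fetal bovine serum | Signal: GalScreen β-gal luminescence, detergent lysis, 60 min | Timing: 3 h attach, ≥90 h co-culture | Also added: Tulahuen C4 trypomastigotes, 5000/well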
CSC inhib: blocks cancer stem cells; AID 2717; cancer stem cell-like cells viability, luminescence; 1.1% of 300,000 active; inhibition, % at 7.5 µM; in the data active = inhibition above about 75%; inconclusive = no clear call, values can overlap the other calls; tested in HMLE shEcad cells
HIF activator: HIF pathway transcriptional activation; U2OS HRE-luciferase reporter, luminescence; normalized: DMSO 0%, desferrioxamine 100%; activation, % at 7.5 µM (by protocol); 0.32% of 300,000 active; AID 1910;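 active = mean activation of at least 10% of the iron chelator positive control signal, with at least half of replicates also reaching 10%; inconclusive = mean and replicate majority disagree about reaching 10%; inactive = mean and most replicates under 10%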
Calb FLC: C. albicans growth modulation with fluconazole. AID 1979. C. albicans CaCi-2 (fluconazole-resistant clinical isolate) + fluconazole, Alamar Blue growth, 48 h. growth inhibition, % (no concentration beside the values). 0.57% of 300,000 active;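 active = growth inhibition above about 58% in most replicates, limit read from the data, passing the limit was not always enough; inconclusive = exactly half the replicates above a set limit; inactive = most replicates below a set limit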;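 also: all wells also contain fluconazole at 8 µg/ml as a sub-toxic cotreatment; 0% = median of DMSO wells and 100% = median of geldanamycin control wells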
PolyA inh: blocks polyadenylation in yeast reporter cells; S. cerevisiae SKY197-pL101 polyadenylation reporter, beta-gal luminescence; efflux-impaired pdr1/pdr3 knockout yeast; score 100 = 6 SD above DMSO; activity score, % at 12 µM; 0.02% of 300,000 active;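 active = lowest replicate activity score at least 50, where 100 means six control SD above control mean; inconclusive = lowest score under 50 but half or more replicates reach 50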;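 also: yeast exposed to compound for 9 h at 30 °C; higher score means more reporter readthrough which indicates perturbed polyadenylation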
An asterisk follows results filed as active; ? = inconclusive; . = no result shown. Shown are actives, neighbours in structure and some others; about 3.1% of the full set was active somewhere.

SMILES | Beta cell apopt | T cruzi inh | CSC inhib | HIF activator | Calb FLC | PolyA inh
O=C1N=c2ccccc2=C1c1sc(=S)n(NC(=O)c2ccccc2)c1O | -0.8 | -4.2 | -0.7 | -0.5 | 0.8 | -13.9
O=C(Cc1cnc2ncnn2c1)N1CCc2c([nH]c3ccccc23)C1c1ccccc1F (stereo unspecified) | 4.0 | 3.0 | -12.3 | 0.6 | 2.8 | 7.0
Cc1ccc(Cl)cc1N1C(=O)CC(Sc2ncccn2)C1=O (stereo unspecified) | -5.2 | -0.2 | -5.6 | -0.1 | 39.5 | -15.3
Cn1c(=O)c2c(nc(CN3CCC(C(N)=O)CC3)n2Cc2c(F)cccc2Cl)n(C)c1=O | -3.1 | 3.4 | -4.3 | -0.1 | 0.8 | -0.3
CCN(c1ccccc1)S(=O)(=O)c1ccc(Cl)c(NC(=O)CN(C)C2CCN(C)CC2)c1 | 11.0 | 56.4* | -4.4 | -0.1 | 77.8* | 9.0
O=C(Nc1ccc(OCc2ccccc2)cc1)c1cccs1 | 5.1 | -9.2 | 80.3* | 4.3 | -3.3 | -1.5
N=C(N)c1ccc(/C=C/c2ccc(C(=N)N)cc2O)cc1 | 2.7 | -0.4 | -11.0 | -0.8 | 94.7* | -19.7
O/N=C/c1cc(Br)ccc1OCc1ccc(F)cc1 | -3.5 | 3.1 | 14.3 | 0.8 | -17.0 | -83.6
COc1cc(Nc2ccc(S(N)(=O)=O)cc2)c([N+](=O)[O-])nc1[N+](=O)[O-] | -2.8 | 6.6 | -21.5 | -0.7 | 5.4 | 8.0
CCCCC(=O)OCC(=O)N1N=C(c2c[nH]c3ccccc23)C(O)C1c1ccc(OC)cc1 (stereo unspecified) | -0.1 | -15.2 | 2.6 | 1.6 | . | -14.0
O=C(NC(=S)Nn1cnc2c(cnn2-c2ccccc2)c1=O)c1ccc(Cl)cc1 | -0.3 | -4.5 | 5.6 | 0.0 | 101.1* | -20.7
CCCCNC(=O)CSc1nc2cc3c(cc2c(=O)n1Cc1ccco1)OCO3 | 6.6 | 22.2 | -3.6 | -0.1 | 7.4 | -0.2
COc1cc(OC)cc(C(=O)N(CCCN2C(=O)c3cccc4cccc(c34)C2=O)c2cccc(OC)c2)c1 | 6.2 | 8.5 | 17.1 | -0.5 | 1.0 | -12.4
O=C(O)c1cccc(NC2=C(Cl)C(=O)c3ccccc3C2=O)c1 | . | 63.7* | . | -2.1 | ? | 9.1
O=C(/C=C/c1ccc([N+](=O)[O-])s1)N1CCCC1 | -1.3 | 69.3* | 14.3 | -0.3 | 8.5 | -15.8
CC1CN(S(=O)(=O)c2ccc(C(=O)Nc3nnc(-c4ccc5c(c4)CCCC5)o3)cc2)CC(C)O1 (stereo unspecified) | 41.5 | 61.4* | 18.9 | -0.3 | 3.0 | -6.4
Cc1ccc(S(=O)(=O)N2CCCCC2CCNC(=O)C(=O)NCc2ccccc2)cc1 (stereo unspecified) | 21.6 | 19.0 | 63.1 | 2.3 | 9.4 | -14.2
C/C(=C\C(=O)c1ccc(Cl)cc1)Nc1ccc(N2CCOCC2)cc1 | 2.7 | 25.9 | -1.5 | -0.2 | 0.1 | -7.4
O=C(Nc1cccnc1)c1ccc(COc2ccccc2Br)cc1 | 2.2 | -1.8 | 90.0* | 2.4 | -17.3 | -27.2
CC(=O)c1ccc(NC(=S)NC(C)CCc2ccccc2)cc1 (stereo unspecified) | 2.4 | 11.3 | 22.4 | 1.1 | -13.9 | -17.6
CNC(=O)COc1coc(CN2CCN(c3cccc(Cl)c3)CC2)cc1=O | -1.0 | -49.2 | 2.7 | 0.0 | -0.9 | 19.8
COc1cccc(CC2(CO)CCCN(Cc3cn(C)c4ccccc34)C2)c1 (stereo unspecified) | -13.0 | 64.7* | 10.0 | -0.3 | -33.1 | -8.9
O=C(COC(=O)CCN1C(=O)C2CC=CCC2C1=O)Nc1ccc([N+](=O)[O-])cc1 (stereo unspecified) | -5.1 | . | -4.6 | . | . | .
O=C(CC1SC(=Nc2ccccc2)N(CCc2c[nH]c3ccccc23)C1=O)Nc1ccccc1F (stereo unspecified) | -4.3 | 54.4 | 81.1* | -0.1 | 12.3 | 3.8
CC(NC(=O)CNC(=S)N(Cc1ccccc1)Cc1cccnc1)c1ccccc1 (stereo unspecified) | -2.5 | 54.5* | -2.2 | -0.9 | 4.5 | -10.0
SMILES | Beta cell apopt | T cruzi inh | CSC inhib | HIF activator | Calb FLC | PolyA inh
O=C1c2cnc3nc(SCc4ccccc4)nn3c2CC2c3ccccc3CCN12 (stereo unspecified) | -1.2 | 25.1 | 6.0 | 0.3 | -6.1 | 114.4*
COC(=O)c1ccc(OCc2nn[nH]n2)cc1 | -4.1 | -9.7 | -1.8 | 0.1 | -1.2 | 16.1
COCCN=C1N[C@@H](c2cccc(C(F)(F)F)c2)C(C(=O)OC)=C(C)N1Cc1ccccc1 | 4.6 | 26.3 | 4.4 | 0.1 | -7.6 | 21.8
CSc1ccc(CN2CCN(Cc3ccc([N+](=O)[O-])cc3)CC2)cc1 | -3.7 | 66.1* | 25.4 | -0.2 | -10.6 | -28.8
c1coc(CNc2nc3ccccc3n2CCN2CCOCC2)c1 | 13.0 | 4.9 | -5.1 | -0.4 | -1.7 | -6.9
Cc1ccc(NS(=O)(=O)c2ccc(NC(=O)c3cccc(NC(=O)C(C)C)c3)cc2)cc1 | 21.3 | -1.4 | 36.6 | -0.3 | 1.8 | -7.5
CN(Cc1ccccc1)C(=O)COC(=O)CCNC(=O)c1ccccc1Cl | -3.3 | 2.7 | -7.4 | -0.4 | -16.7 | 3.4
COc1cc2ccccc2cc1C(=O)N(CCN(C)C)c1nc2c(F)cc(F)cc2s1 | 0.4 | 35.7 | 5.0 | -0.8 | 26.9 | 15.8
O=C(N/N=C/c1cc([N+](=O)[O-])ccc1O)c1cc(-c2ccccc2)nc2ccccc12 | 116.6* | 44.9 | 39.0 | 19.8* | -14.3 | -13.4
OCCN1CCN(C2CCC(c3ccc(F)cc3)c3ccc(F)cc32)CC1 (stereo unspecified) | 22.0 | 39.0 | 82.7* | -0.5 | 64.8 | 4.2
O=C(/C=C/c1ccccc1)N1CCC(N2CCC(C(=O)N3CCOCC3)CC2)CC1 | 0.2 | 3.5 | 12.2 | 0.1 | -1.9 | 7.9
CCCCCCOc1ccc(/C(C)=N/NC2=NCCN2)cc1 | 46.7 | 51.4 | 99.7* | 0.5 | 11.6 | 1.7
CCOc1ccc(CCNC(=O)c2cn(C)c3ccc(S(=O)(=O)N4CCOCC4)cc3c2=O)cc1OCC | -16.7 | 1.1 | -5.4 | 0.7 | -3.7 | 1.6
CN(c1ccccc1C(=O)Nc1ccc(CC#N)cc1)S(=O)(=O)c1ccccc1 | -5.4 | 15.2 | -13.7 | -0.5 | -0.5 | 1.0
CCOc1cc(N2CCOCC2)c(OCC)cc1NC(=O)c1ccccc1C | 0.8 | -36.5 | 7.8 | 0.2 | 45.9 | -7.5
c1ccc(-c2nc3nonc3nc2-c2ccccc2)cc1 | 135.2* | 2.3 | 5.6 | -2.6 | 64.5 | 14.1
CC1=NN(c2nc(-c3ccc(F)cc3)cs2)C(=O)C1 | -9.2 | 7.0 | 85.5* | -0.7 | 27.8 | -6.3
Cc1cc(Cl)c2oc(C(=O)N3CCN(C(=O)c4ccco4)CC3)c(C)c2c1 | 2.1 | 9.8 | -9.5 | 4.2 | 16.9 | -23.2
O=C(NCc1ccccc1Br)c1cccc2c1C(=O)c1ccc(N3CCOCC3)cc1S2(=O)=O | 86.8* | . | 28.2 | . | . | .
COc1ccc(NC(=O)CN2CCC(NC(=O)c3ccc(OC)cc3)CC2)cc1 | 0.3 | -7.4 | -4.9 | 1.3 | -2.7 | -14.2
COc1ccc(S(=O)(=O)N2CCC(c3cc(-c4cccc5ccccc45)n[nH]3)CC2)cc1 | 48.6 | 51.3 | 19.9 | 11.2* | 6.1 | -14.7
Cc1occc1C(=O)Nc1ccc(OCc2ccccc2)cc1 | 18.2 | -10.2 | 90.1* | 3.3 | 0.2 | -1.9
O=C(Oc1c(CN2CCOCC2)cc(Cl)c2cccnc12)c1ccc(F)cc1 | 83.4* | 56.2* | 17.2 | 2.9 | 95.9* | -37.1
Cc1ccc(NC(=O)Cn2c(O)c(N=NC(=O)c3ccncc3)c3ccccc32)cc1 | -3.0 | 11.9 | -11.8 | 0.0 | 0.5 | 4.5
CCN(Cc1ccccc1)C(=O)CS(=O)(=O)c1ccccc1 | -6.2 | -0.5 | -1.3 | -0.4 | 5.1 | 8.3

High-throughput results as filed in PubChem BioAssay.
